Measured values of several laboratories.
Lines come from different studies, so protocols differ.
TMEM97: Sigma intracellular receptor 2 (TMEM97, Homo sapiens, UniProt Q5BJF2)
SIGMAR1: Sigma non-opioid intracellular receptor 1 (SIGMAR1, Cavia porcellus, UniProt Q60492)
CASP7: Caspase-7 (CASP7, Homo sapiens, UniProt P55210)
Prostate-specific antigen: Prostate-specific antigen (Homo sapiens, UniProt P07288)
ADRA2B: Alpha-2B adrenergic receptor (ADRA2B, Homo sapiens, UniProt P18089)
ADRA1D: Alpha-1D adrenergic receptor (ADRA1D, Homo sapiens, UniProt P25100)

Compound	target	read-out	action	method	pH	notes	Ki [nM]
O=C(c1ccc(CNCCCN2CCN(C3CCCCC3)CC2)cc1)c1ccc([N+](=O)[O-])cc1	TMEM97	ligand displacement		radioligand		cell membranes	33
O=C(NCCN1CCCCC1)c1cc(Br)ccc1O	SIGMAR1	ligand displacement		radioligand		cell membranes	> 10000
O=c1c(O)c(-c2cc(O)c(O)c(O)c2)oc2cc(O)cc(O)c12	CASP7	enzyme activity	inhibitor	fluorescence			65900
CCCn1nc(C(=O)N2CCCCC2)c2c1CCC(N1CCC(c3ccncc3)CC1)C2 (stereo not shown)	TMEM97	ligand displacement		radioligand			16
CCCC[C@H](NC(=O)[C@H](CCC(N)=O)NC(=O)[C@H](CO)NC(=O)[C@H](CO)NC(=O)CCCCCN)C(=O)N[C@@H](CC(C)C)B(O)O	Prostate-specific antigen	enzyme activity	inhibitor	fluorescence	pH 7.8		43.1
O=C(CCCCC1SC[C@@H]2NC(=O)N[C@H]12)NCCCN(CCCN1CCN(C2CCCCC2)CC1)CC(=O)Nc1ccc(C(=O)c2ccccc2)cc1 (stereo in doubt)	TMEM97	ligand displacement		radioligand		cell membranes	87
CCCC[C@H](NC(=O)[C@H](CCC(N)=O)NC(=O)[C@H](CO)NC(=O)[C@H](Cc1ccccc1)NC(=O)CCCCCN)C(=O)N[C@@H](CCCBr)B1O[C@@H]2C[C@@H]3C[C@@H](C3(C)C)[C@]2(C)O1	Prostate-specific antigen	enzyme activity	inhibitor	fluorescence	pH 7.8		73.3
CNc1nc(C#Cc2ccc(Cl)s2)nc2c1ncn2[C@H]1[C@H](O)[C@H](O)[C@]2(C(=O)OC)C[C@H]12	SIGMAR1	ligand displacement		radioligand			8730
CN(Cc1ccc(NC(=O)C2=Cc3cc(-c4ccc(OCCCF)cc4)ccc3CCC2)cc1)C1CCOCC1	ADRA2B	ligand displacement		radioligand			1200
C[C@@H]1O[C@H](CNS(=O)(=O)c2ccc(CCn3cc(CN4CCN(c5cc6c(cc5F)c(=O)c(C(=O)O)cn6C5CC5)CC4)nn3)s2)[C@@H](O)[C@H](O)[C@@H]1O	Fucose-binding lectin PA-IIL (lecB, Pseudomonas aeruginosa, UniProt Q9HYN5)	ligand displacement		FP			820
C#CCNCCCN1CCN(CCCNC(=O)c2ccc(C(=O)c3ccc([N+](=O)[O-])cc3)cc2)CC1	TMEM97	ligand displacement		radioligand		cell membranes	60.1
COc1ccc2c(c1)C(=O)N(CCN1CCN(c3ccccc3OC)CC1)C2	ADRA1D	ligand displacement		radioligand			12.4
CCCC[C@H](NC(=O)[C@H](CCCCN)NC(=O)[C@H](CO)NC(=O)[C@H](CO)NC(=O)OCc1ccccc1)C(=O)N[C@@H](CCCBr)B(O)O	Prostate-specific antigen	enzyme activity	inhibitor	fluorescence	pH 7.8		24.2
CC(C)(C)Oc1cc(CCC(C)(C)N2Cc3ccc(S(C)(=O)=O)cc3C2)ccc1O	TMEM97	ligand displacement		radioligand		cell membranes	8.5
CCCn1nc(C(=O)N2CCCCC2)c2c1CCC(NCCc1ccncc1)C2 (stereo not shown)	TMEM97	ligand displacement		radioligand			> 10000
O=C(NCCN1CCCCC1)c1cc(Br)ccc1OCCCF	SIGMAR1	ligand displacement		radioligand		cell membranes	52.9

Compound	target	read-out	action	method	pH	notes	Ki [nM]
CN(Cc1ccc(NC(=O)C2=Cc3cc(-c4ccc(OCCCCCF)cc4)ccc3CCC2)cc1)C1CCOCC1	ADRA2B	ligand displacement		radioligand			6810
Cc1cc(Oc2nccc3ccsc23)ccc1-c1c(C)c(=O)[nH]c(=O)n1C	Muscarinic acetylcholine receptor M3 (CHRM3, Homo sapiens, UniProt P20309)	ligand displacement		radioligand			4600
C#CCNCc1ccc(C(=O)c2ccc([N+](=O)[O-])cc2)cc1	TMEM97	ligand displacement		radioligand		cell membranes	> 10000
CCCC[C@H](NC(=O)[C@H](CCC(N)=O)NC(=O)[C@H](CO)NC(=O)[C@H](Cc1ccccc1)NC(=O)CCCCCNC(=O)c1ccc(I)cc1)C(=O)N[C@@H](CCCBr)B(O)O	Prostate-specific antigen	enzyme activity	inhibitor	fluorescence	pH 7.8		64.4
CCCCN1CCC(COC(=O)c2ccc(N)c(OCF)c2)CC1	ADRA1D	cell-free assay		radioligand			> 10000
CCCn1nc(C(=O)N2CCCCC2)c2c1CCC(Nc1ccc(Oc3ccccc3)cc1)C2 (stereo not shown)	TMEM97	ligand displacement		radioligand			310
O=c1c(O)c(-c2ccc(O)cc2)oc2cc(O)cc(O)c12	CASP7	enzyme activity	inhibitor	fluorescence			> 300000
O=C(c1ccc(CNCCCN2CCN(c3ccc(F)cc3)CC2)cc1)c1ccc([N+](=O)[O-])cc1	TMEM97	ligand displacement		radioligand		cell membranes	34
CCCC[C@H](NC(=O)[C@H](CCC(N)=O)NC(=O)[C@H](CO)NC(=O)C[C@@H](Cc1ccc2ccccc2c1)NC(=O)CCCCCN)C(=O)N[C@@H](Cc1ccccc1)B(O)O	Prostate-specific antigen	enzyme activity	inhibitor	fluorescence	pH 7.8		229
O[C@@H]1[C@H](O)[C@@H]2C[C@@H]2[C@H]1n1cnc2c(NCc3cccc(Cl)c3)nc(C#Cc3ccccc3)nc21	SIGMAR1	ligand displacement		radioligand			7660
CCCC[C@H](NC(=O)[C@H](CCC(N)=O)NC(=O)[C@H](CO)NC(=O)CCCCCN)C(=O)N[C@@H](Cc1ccccc1)B(O)O	Prostate-specific antigen	enzyme activity	inhibitor	fluorescence	pH 7.8		22
O=C1c2ccccc2CCN1CCCCN1CCN(c2ccccn2)CC1	ADRA1D	ligand displacement		radioligand			467
OCCCN1CC[C@@H]2C[C@H]1c1cc(-c3ccc(C(F)(F)F)cc3)ccc12	TMEM97	ligand displacement		radioligand			17
Nc1ccnc2ccccc12	ADRA2B	ligand displacement		radioligand		cell membranes	53800
COc1ccccc1N1CCN(CCCCN2CCc3ccccc3C2=O)CC1	ADRA1D	ligand displacement		radioligand			14.2
